Columns and labels:
LS1034 cells = test: Tepoxalin drug synergy/antagonism assay, LS1034; assay type: cell-based, human; settings: LS1034, 5 days, tepoxalin doses above ~5 μM
ABCB1 = ABCB1 (Homo sapiens, UniProt P08183); test: ABCB1 activity assays; assay type: cell-based; settings: MDR1-MDCK cells; calcein AM and loperamide transport assays
Outline: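 Calcein AM efflux assay: MDR1-MDCK (MDCKII) cells incubated with test compound and calcein AM; fluorescence read-out expressed as percent ABCB1 inhibition, mean of 3 replicates. Transport assay: loperamide added to the apical side of an MDR1-MDCK monolayer and basolateral transport quantified over 60 minutes, with test compound or verapamil positive control.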

[1] = tested on: LS1034 colorectal cancer cells; test: Cellular viability assay; assay type: cell-based; settings: Homo sapiens, LS-1034
Outline: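 LS1034 cells were grown in RPMI with 10% heat-inactivated FBS and 1% penicillin-streptomycin, and tested mycoplasma-negative. They were seeded at 2000 cells/well and digitally dispensed with compound the next day. Exposure was 5 days. CellTiter-Glo luminescence was read, replicate wells were averaged and normalized to vehicle, and dose curves were fitted.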

[2] = tested on: Kuramochi ovarian cancer cell line; test: Viability of Kuramochi wild type and ABCB1-overexpressing cells; assay type: cell-based, human; settings: low-expressing, tepoxalin-insensitive cell line (Kuramochi), 8 days
Outline: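 Kuramochi ovarian cancer cells, wild-type or ABCB1-overexpressing, were grown in RPMI with 10% FBS and seeded at 2000 cells/well. Compound was added the next day and cells were treated for 8 days. Viability was read by CellTiter-Glo luminescence, normalized to vehicle, and reported as the mean of 3 independently treated wells with SD.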

PDE3A-SLFN12 = settings: cited from earlier work
SF295 glioma cell line = test: Viability of SF295 cells with and without MTF1 knockout; assay type: cell-based, human; settings: for change of drug sensitivity after MTF1 knockout: SF295 cells, CRISPR/Cas9 MTF1 knockout vs control
Outline: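 SF295 glioma cells: wild-type, Cas9 with GFP sgRNA, or Cas9 with MTF1 sgRNAs. Knockout was confirmed by NGS indel assay and loss of MTF1 target gene expression by RNA-seq. Cells were seeded at 2000 cells/well and dosed the next day. CellTiter-Glo viability was normalized to vehicle and reported as the mean of 3 independently treated wells with SD.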

[3] = tested on: LS1034 colon cancer cell lines with and without ABCB1 knockout
[4] = tested on: ABCB1-expressing cancer cells; test: Viability of ABCB1-expressing cancer cells; assay type: cell-based, human; settings: compared with tepoxalin
[5] = tested on: LS1034 and REC1 cell lines; test: Drug synergy/antagonism assays, LS1034 and REC1; assay type: cell-based, human
Outline: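 LS1034 or REC1 cells received a dose-response matrix of test compound with paclitaxel, and viability was read by CellTiter-Glo. Signals were normalized to the median of DMSO wells on each plate. Bliss synergy scores were estimated across all dose combinations with default baseline correction. The value is the score with highest magnitude across combinations (max synergy).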

OVISE cells = test: Viability of OVISE cells with and without SLC26A2 knockout; assay type: cell-based, human; settings: CRISPR/Cas9 SLC26A2 knockout
Outline: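 OVISE cells were grown in RPMI with 10% FBS and used with or without CRISPR/Cas9 SLC26A2 knockout; GFP sgRNA served as the non-targeting control. Indel frequency at the cut sites was checked by NGS. Cells were seeded at 2000 cells/well and dosed the next day. CellTiter-Glo viability was normalized to vehicle and reported as the mean of three independently treated wells with SD.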

Sequence of ABCB1 (P08183 whole entry): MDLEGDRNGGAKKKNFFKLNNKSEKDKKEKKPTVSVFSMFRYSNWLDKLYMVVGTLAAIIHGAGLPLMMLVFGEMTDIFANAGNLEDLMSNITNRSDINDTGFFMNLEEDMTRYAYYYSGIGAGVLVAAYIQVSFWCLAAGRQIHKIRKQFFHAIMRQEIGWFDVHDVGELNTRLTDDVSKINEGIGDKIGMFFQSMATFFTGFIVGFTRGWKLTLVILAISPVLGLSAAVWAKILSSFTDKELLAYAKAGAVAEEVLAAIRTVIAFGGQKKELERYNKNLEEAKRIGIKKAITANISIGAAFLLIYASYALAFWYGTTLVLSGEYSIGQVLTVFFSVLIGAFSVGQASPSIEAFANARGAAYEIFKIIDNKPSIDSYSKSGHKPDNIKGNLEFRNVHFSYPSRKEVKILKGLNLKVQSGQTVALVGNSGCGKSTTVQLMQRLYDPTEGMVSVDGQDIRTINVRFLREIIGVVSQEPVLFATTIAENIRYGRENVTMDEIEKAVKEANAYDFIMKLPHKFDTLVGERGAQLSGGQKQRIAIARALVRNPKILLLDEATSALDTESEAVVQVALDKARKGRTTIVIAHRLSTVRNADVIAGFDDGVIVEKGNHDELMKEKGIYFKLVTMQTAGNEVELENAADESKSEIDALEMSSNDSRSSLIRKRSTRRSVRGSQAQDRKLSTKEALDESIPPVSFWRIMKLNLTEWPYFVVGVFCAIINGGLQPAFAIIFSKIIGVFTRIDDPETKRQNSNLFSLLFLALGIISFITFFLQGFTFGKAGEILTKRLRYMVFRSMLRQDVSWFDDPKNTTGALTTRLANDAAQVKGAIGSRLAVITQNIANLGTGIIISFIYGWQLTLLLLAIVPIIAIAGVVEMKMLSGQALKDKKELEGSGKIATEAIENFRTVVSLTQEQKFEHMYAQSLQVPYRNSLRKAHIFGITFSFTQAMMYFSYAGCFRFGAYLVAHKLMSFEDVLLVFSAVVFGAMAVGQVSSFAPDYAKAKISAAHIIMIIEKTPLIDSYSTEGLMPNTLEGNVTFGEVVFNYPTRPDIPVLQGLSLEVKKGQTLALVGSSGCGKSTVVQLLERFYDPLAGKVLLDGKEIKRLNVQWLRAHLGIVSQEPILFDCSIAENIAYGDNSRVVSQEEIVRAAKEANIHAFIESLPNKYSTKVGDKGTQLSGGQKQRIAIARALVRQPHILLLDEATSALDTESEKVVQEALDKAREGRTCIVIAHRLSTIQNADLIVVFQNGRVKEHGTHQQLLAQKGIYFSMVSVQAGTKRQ

Q: Which “Bliss synergy in combination with tepoxalin” value (LS1034 cells) does the source give for O[C@@H](COc1cccc2ncccc12)CN1CCN([C@@H]2c3ccccc3[C@@H]3[C@H](c4ccccc42)C3(F)F)CC1 [zosuquidar] here?
A: strong antagonism

Q: For COc1ccc(-n2nc(CCC(=O)N(C)O)cc2-c2ccc(Cl)cc2)cc1 [tepoxalin], which ABCB1 inhibition (ABCB1) is on record?
A: inhibit ABCB1 at high concentrations

Q: What about the IC50 [1] of the same molecule?
A: 3.8 µM

Q: And the “change of drug sensitivity after ABCB1 overexpression” value [2]?
A: increased drug sensitivity

Q: Which “induction of PDE3A-SLFN12 interaction” value (PDE3A-SLFN12) does the source give for COc1cc2c(cc1OC)-c1c/c(=N\c3c(C)cc(C)cc3C)n(C)c(=O)n1CC2 [trequinsin] here?
A: does not induce PDE3A-SLFN12 interaction

Q: With CC(C)C[C@H](NC(=O)[C@H](Cc1ccccc1)NC(=O)c1cnccn1)B(O)O [bortezomib] as the molecule, how does the “change of drug sensitivity after MTF1 knockout” value (SF295 glioma cell line) read?
A: did not alter sensitivity

Q: Which results are given for COc1ccc(-n2nc(CCC(=O)O)cc2-c2ccc(Cl)cc2)cc1 [RWJ20142, 3-(5-(4-chlorophenyl)-1-(4-methoxyphenyl)-1H-pyrazol-3-yl)propanoic acid]?
A: cell permeability [3]: not cell-permeable; inhibition of ABCB1-expressing cancer cells [4]: no inhibition

Q: With CCN(CC)C(=S)SSC(=S)N(CC)CC [disulfiram] as the molecule, how does the “effect of copper chelator tetrathiomolybdate (TTM) on the increased sensitivity” value (SF295 glioma cell line; SF295 MTF1 knockout cells, co-treatment with 1 μM TTM) read?
A: completely reversed

Q: What about the “change of drug sensitivity after MTF1 knockout” value (SF295 glioma cell line) of the same molecule?
A: increased sensitivity

Q: With COc1cc2c(cc1OC)CN(CCc1ccc(NC(=O)c3cc(OC)c(OC)cc3NC(=O)c3cnc4ccccc4c3)cc1)CC2 [tariquidar] as the molecule, how does the “maximum synergy score in combination with paclitaxel” value [5] read?
A: strongly synergistic

Q: Which “sensitivity of cells after SLC26A2 knockout” value (OVISE cells) does the source give for Cc1occc(=O)c1[O-].Cc1occc(=O)c1[O-].[O]=[V+2] [BMOV, bis(maltolato)oxovanadium(IV)] here?
A: resistant

Q: For “bis(ethylmaltolato)oxovanadium(IV) [BEOV]”, which “sensitivity of cells after SLC26A2 knockout” value (OVISE cells) is on record?
A: resistant

Q: For COc1cc2c(cc1OC)CN(CCc1ccc(NC(=O)c3cccc4c(=O)c5cccc(OC)c5[nH]c34)cc1)CC2 [elacridar], which “maximum synergy score in combination with paclitaxel” value [5] is on record?
A: strongly synergistic

Source: PMC7328899 (Nature cancer, 2020)
